{"source": "paper PMC5598522", "about": "(Toxicology Reports, 2014)", "key": {"[1]": {"test_system": "TA1535 TA100 TA102 TA98 TA1537", "assay": "Ames in vitro assay", "type": "cell-based, Salmonella", "outline": "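Genotoxicity screens. Ames: Salmonella strains exposed to 3–3000 μg/plate with and without metabolic activation; read-out was reverse-mutation frequency. Mouse lymphoma: L5178Y/TK+ cells treated for 4 h with S9 (15.7–41.8 μg/mL), for 4 h without S9 (5.23–15.7 μg/mL), and for 24 h without S9; read-out was clone number. Micronucleus: male and female Alderly Park rats given 2000 mg/kg; micronuclei scored 24 or 48 h post-dose.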"}, "[2]": {"test_system": "estradiol-induced prolactin release", "assay": "Ovariectomized rat estradiol-induced prolactin release", "type": "in vivo", "conditions": "ovariectomized female rats, 180 mg/kg/day", "outline": "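Female Han Wistar rats (350–375 g) were ovariectomized and given jugular and femoral vein catheters, then recovered 7–14 days. Test compound (180 mg/kg/day) or vehicle (1% sodium CMC in 0.1% polysorbate 80) was given orally for 4 days (n = 10/group). On Day 4, estradiol (2 μg/rat) was given IV 1 h post-dose. Remote femoral blood was sampled to 5 h. Plasma prolactin was measured by ELISA. Baseline-subtracted AUC was log-transformed and compared by t-test.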"}, "platelet aggregation": {"test_system": "platelet aggregation", "conditions": "humans, 100 mg b.i.d., at 4, 12 and 24 h; cited from earlier work"}}, "data": [{"molecule": "CCCSc1nc(N[C@@H]2C[C@H]2c2ccc(F)c(F)c2)c2nnn([C@@H]3C[C@H](OCCO)[C@@H](O)[C@H]3O)c2n1", "note": "[Ticagrelor]", "values": [{"measurement": "Ames in vitro assay: Conclusion", "setting": "[1]", "result": "Negative"}, {"measurement": "Ames in vitro assay: Results", "setting": "[1]; 3–3000 μg/plate, with or without metabolic activation", "result": "No increased frequency of reverse mutations with or without metabolic activation"}, {"measurement": "Effect on estradiol-induced prolactin release", "setting": "[2]", "result": "all but completely blocked the estradiol-induced prolactin release"}, {"measurement": "Inhibition of platelet aggregation", "setting": "platelet aggregation", "result": "greater than 90%"}]}]}
